Laboratory results taken from PubChem BioAssay.
Calls of active or inactive are those of the source.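 Rule for the calls, unless noted: active = mean duplicate potentiation above the buffer control mean plus 5 SD of buffer wells; inactive = the rest.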

Columns and labels:
[1] = nonspecific flux increase, KCNQ1-free cells – parental CHO cells, counter-screen for KCNQ1 potentiator project (AID 493006;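 active = duplicate-averaged activation above buffer control mean plus 5 SD of those controls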;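 for activation: fluorescence ratio of max minus min over baseline after K+ and Tl+ depolarization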); settings: parental CHO-K1 cells, FluxOR thallium flux, at 10 µM; stronger effect = higher value
Method in brief: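 Material: parental CHO-K1 cells, FluxOR dye-loaded; Also added: Potassium/thallium depolarization pulse; Schedule: overnight 37 °C plating, 90 min dye, 20 min dark compound; Signal: kinetic FluxOR fluorescence, 10 s baseline, 110 s after stimulus.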

[2] = target: Potassium voltage-gated channel subfamily KQT member 1 (Homo sapiens) (UniProt P51787); assay: enhancement of KCNQ1 channel thallium flux – FluxOR thallium flux, CHO cells, duplicates, confirmation (AID 493007;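 active = potentiation averaged over duplicate wells exceeding buffer-only control mean by more than 3 SD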;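 for outcome: cells depolarized by a potassium plus thallium sulfate stimulus after compound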); settings: KCNQ1 cell line, FluxOR thallium flux fluorescence, at 10 µM; stronger effect = higher value, % of reference activator effect, buffer zero
Method in brief: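 System: KCNQ1-expressing CHO cell line; technique: kinetic thallium influx fluorescence with FluxOR dye, 10 s baseline, 110 s post-stimulus; timing: dye 90 min then compound 20 min, both at room temperature; controls: buffer-only wells as 0% and R-L3 activator as 100%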

[3] = target: Potassium voltage-gated channel subfamily KQT member 2 (Rattus norvegicus) (UniProt O88943); assay: KCNQ2 thallium flux enhancement – KCNQ2-CHO-K1 cells, selectivity assay for KCNQ1 potentiator project (AID 493009); settings: FluxOR thallium flux fluorescence, at 10 µM; stronger effect = higher value, scaled: buffer 0, activator control 100;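 note: assay conditions were tuned for KCNQ1 rather than KCNQ2 modulators; signal is max minus min fluorescence divided by baseline after thallium stimulus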
[4] = target: Potassium voltage-gated channel subfamily KQT member 1 (Homo sapiens) (UniProt P51787); assay: KCNQ1 activators by electrophysiology – IonWorks patch clamp, KCNQ1-CHO cells, orthogonal assay for KCNQ1 potentiator project, confirmation (AID 493184;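 active = current rise at least 3 SD above the untreated control mean in each of two repeat wells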;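 for current potentiation: percent change of the same well's current before compound addition so 0% = no change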); settings: automated patch clamp current, at 10 µM; stronger effect = higher value
Method in brief: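 Test system: KCNQ1-expressing CHO cells. Medium: pH 7.4 external bath. Probe or stimulus: voltage step from -90 mV holding to +40 mV, 2,000 ms. Compound: 10 µM final, single point. Detection: automated perforated-patch electrophysiology. Read-out: percent current increase versus pre-compound level. Repeats: two replicates.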

Chain of Potassium voltage-gated channel subfamily KQT member 1 (Homo sapiens) (P51787 whole entry, looked up): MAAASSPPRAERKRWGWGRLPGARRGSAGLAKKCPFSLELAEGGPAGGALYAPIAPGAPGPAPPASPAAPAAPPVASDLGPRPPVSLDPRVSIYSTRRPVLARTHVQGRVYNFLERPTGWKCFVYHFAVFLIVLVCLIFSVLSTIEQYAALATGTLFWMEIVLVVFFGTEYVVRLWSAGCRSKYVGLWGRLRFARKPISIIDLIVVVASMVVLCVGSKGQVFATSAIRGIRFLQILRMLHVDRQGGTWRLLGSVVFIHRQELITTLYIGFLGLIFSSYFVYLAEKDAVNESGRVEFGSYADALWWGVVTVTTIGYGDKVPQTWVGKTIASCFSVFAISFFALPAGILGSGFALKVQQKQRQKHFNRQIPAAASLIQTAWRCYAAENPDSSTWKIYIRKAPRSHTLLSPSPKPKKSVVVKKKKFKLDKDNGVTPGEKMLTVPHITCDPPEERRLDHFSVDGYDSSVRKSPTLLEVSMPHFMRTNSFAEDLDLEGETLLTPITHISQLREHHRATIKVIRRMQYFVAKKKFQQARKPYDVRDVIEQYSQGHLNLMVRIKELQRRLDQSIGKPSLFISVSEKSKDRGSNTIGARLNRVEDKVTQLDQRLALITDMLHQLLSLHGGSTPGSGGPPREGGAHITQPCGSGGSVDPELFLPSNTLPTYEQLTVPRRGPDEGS
Chain of Potassium voltage-gated channel subfamily KQT member 2 (Rattus norvegicus) (O88943 whole entry, looked up): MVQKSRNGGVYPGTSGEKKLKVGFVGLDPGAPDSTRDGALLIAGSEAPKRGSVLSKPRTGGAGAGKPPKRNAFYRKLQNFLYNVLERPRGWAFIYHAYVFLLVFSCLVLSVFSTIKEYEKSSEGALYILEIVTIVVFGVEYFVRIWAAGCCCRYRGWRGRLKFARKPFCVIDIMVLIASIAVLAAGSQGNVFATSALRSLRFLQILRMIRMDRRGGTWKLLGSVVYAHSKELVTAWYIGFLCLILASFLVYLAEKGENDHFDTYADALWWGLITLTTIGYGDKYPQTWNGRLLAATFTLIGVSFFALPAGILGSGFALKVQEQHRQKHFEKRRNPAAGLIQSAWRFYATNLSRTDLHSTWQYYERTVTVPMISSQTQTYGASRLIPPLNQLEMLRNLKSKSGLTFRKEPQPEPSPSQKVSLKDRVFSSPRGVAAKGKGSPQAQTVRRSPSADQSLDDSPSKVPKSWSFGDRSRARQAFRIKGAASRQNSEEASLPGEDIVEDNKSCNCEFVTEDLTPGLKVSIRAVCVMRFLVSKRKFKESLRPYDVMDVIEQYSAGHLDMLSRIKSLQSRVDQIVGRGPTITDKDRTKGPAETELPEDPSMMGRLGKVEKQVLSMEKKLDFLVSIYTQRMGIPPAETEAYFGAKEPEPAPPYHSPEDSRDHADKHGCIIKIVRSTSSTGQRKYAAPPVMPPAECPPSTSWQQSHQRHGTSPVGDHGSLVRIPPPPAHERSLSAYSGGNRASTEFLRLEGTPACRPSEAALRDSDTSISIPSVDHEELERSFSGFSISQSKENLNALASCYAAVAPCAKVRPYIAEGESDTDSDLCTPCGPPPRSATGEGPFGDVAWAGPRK

Compound	outcome [1]	outcome [2]	outcome [3]	outcome [4]	activation [1]	potentiation [2]	potentiation [3]	current potentiation [4]
N=c1sccn1CC(=O)Nc1cc(Cl)ccc1Oc1ccccc1	inactive	inactive	inactive	inactive	–	–	–	–
CCOC(=O)CN1C(=O)N(CC)C(C)=C(C(=O)OC)[C@@H]1c1ccccc1	inactive	inactive	inactive	inactive	–	–	–	–
O=C(CSc1nc2ccccc2s1)c1cc2ccccc2o1	inactive	inactive	inactive	inactive	–	–	–	–
CCOC(=O)c1c(NC(=S)NC)sc2c1CC(C)(C)SC2	–	–	–	inactive	498% (active)	126% (active)	444% (active)	–
COc1ccccc1-c1cc(C(=O)Nc2cccnc2)no1	–	–	–	inactive	314% (active)	112% (active)	398% (active)	–
O=c1c2ccccc2[nH]c(=S)n1CCc1ccccc1	–	inactive	inactive	inactive	159% (active)	–	–	–
CCOC(=O)C(C)Oc1cccc2c(=O)n(CC(=O)NCc3ccc4c(c3)OCO4)ccc12 (stereo unspecified)	inactive	inactive	inactive	inactive	–	–	–	–
CC(C)OC(=O)c1c(NS(=O)(=O)c2ccccc2)sc2c1CCCC2	–	–	–	inactive	262% (active)	126% (active)	338% (active)	–
O=c1[nH]c(C(Cl)(Cl)Cl)nc2ccc3ccccc3c12	–	–	–	inactive	166% (active)	50% (active)	202% (active)	–
CCN(CC)S(=O)(=O)c1cccc(C(=O)N[C@H](C(=O)NNC(=O)c2ccccc2)C(C)C)c1	inactive	inactive	inactive	inactive	–	–	–	–
CC1CCN(S(=O)(=O)c2cccc(C(=O)N3CCN(c4ccc(F)cc4)CC3)c2)CC1	inactive	inactive	inactive	inactive	–	–	–	–
CC(=O)O[C@H]1CSC[C@H]1NC(=O)c1ccccc1	inactive	inactive	inactive	inactive	–	–	–	–
CN(C)/C=N/S(=O)(=O)c1cccn1-c1ncc(C(F)(F)F)cc1Cl	inactive	inactive	inactive	inactive	–	–	–	–
CCOC(=O)C(=NCC1CCCO1)NNc1ccccc1Cl (stereo unspecified)	inactive	inactive	inactive	inactive	–	–	–	–
C=CCN(CC=C)C(=S)NC(=O)c1ccc(C)c(Br)c1	–	–	–	inactive	779% (active)	270% (active)	688% (active)	–
O=C(CC1(O)C(=O)N(C/C=C/c2ccccc2)c2ccccc21)c1ccccn1 (stereo unspecified)	inactive	inactive	inactive	inactive	–	–	–	–
Cc1cc(C(=O)N/N=C/c2cccs2)no1	inactive	inactive	inactive	inactive	–	–	–	–
Cc1ccc(S(=O)(=O)NN2C(=O)/C(=C/c3cccc(F)c3)SC2=S)cc1	–	–	–	–	176% (active)	20.5% (active)	152% (active)	37.3% (active)
Cc1cccc(NC(=O)Nc2ccc(OCc3ccccc3)cc2)n1	inactive	inactive	inactive	inactive	–	–	–	–
OC[C@H]1O[C@H](OC[C@H]2O[C@H](OC[C@H]3O[C@H](O[C@]4(CO)O[C@H](CO)[C@@H](O)[C@@H]4O)[C@H](O)[C@@H](O)[C@@H]3O)[C@H](O)[C@@H](O)[C@H]2O)[C@H](O)[C@@H](O)[C@H]1O	inactive	inactive	inactive	inactive	–	–	–	–

Compound	outcome [1]	outcome [2]	outcome [3]	outcome [4]	activation [1]	potentiation [2]	potentiation [3]	current potentiation [4]
O=c1[nH]cc(S(=O)(=O)c2ccccc2)[nH]1	inactive	inactive	inactive	inactive	–	–	–	–
CCCCCCCN1N=C(C)C(C(=O)c2ccccc2)C1=O (stereo unspecified)	inactive	inactive	inactive	inactive	–	–	–	–
CNC(=O)c1nnsc1S(=O)c1ccc(Cl)cc1 (stereo unspecified)	inactive	inactive	inactive	inactive	–	–	–	–
O=C(NC(=S)NCc1ccccc1)c1ccc(Br)o1	–	–	–	inactive	434% (active)	313% (active)	510% (active)	–
CCOc1ccc2[nH]c(=O)c(CN(CCN3CCCC3)C(=S)Nc3ccccc3OCC)cc2c1	–	inactive	–	inactive	137% (active)	–	164% (active)	–
COCCCn1c(=S)[nH]c2sc3c(c2c1=O)CCCC3	–	–	–	inactive	366% (active)	138% (active)	346% (active)	–
Cc1onc(-c2ccccc2)c1C(=O)NC(=S)Nc1sc2c(c1C#N)CCC(C)C2 (stereo unspecified)	–	–	–	inactive	145% (active)	28% (active)	142% (active)	–
CC(C)(C)c1ccc(OCC(=O)NNC(=S)NC(=O)c2ccco2)c(Br)c1	–	–	–	inactive	150% (active)	89.5% (active)	254% (active)	–
CCOc1ccc2nc(/N=C/c3nc(-c4ccccc4)oc3O)sc2c1	–	–	–	inactive	150% (active)	52.5% (active)	190% (active)	–
Cc1nn2c(c1-c1ccccc1)NC1=C(C(=O)CCC1)C2c1ccccc1 (stereo unspecified)	inactive	inactive	inactive	inactive	–	–	–	–
NS(=O)(=O)c1ccc(CCNC(=O)COC(=O)c2cc([N+](=O)[O-])ccc2N2CCOCC2)cc1	inactive	inactive	inactive	inactive	–	–	–	–
O=C(COc1cccnc1[N+](=O)[O-])Nc1cccc(S(=O)(=O)N2CCCCC2)c1	inactive	inactive	inactive	inactive	–	–	–	–
COC(=O)c1cn(NC(=O)Cc2ccc(Cl)c(Cl)c2)c(=O)c2ccccc12	inactive	inactive	–	inactive	–	–	252% (active)	–
Cc1cccc(OCC(=O)O/N=C(\N)c2ccc(Cl)cc2)c1	inactive	inactive	inactive	inactive	–	–	–	–
COC(=O)c1ccc(NC(=S)NC(=O)c2c(Cl)cnn2C)cc1	–	–	inactive	inactive	142% (active)	26% (active)	–	–
CCCCN1C=CC(=C2C(=O)c3ccccc3C2=O)C=C1	inactive	inactive	inactive	inactive	–	–	–	–
O=C(Nc1nnc(C2=COCCO2)o1)c1ccc(Br)cc1	–	–	–	inactive	142% (active)	18% (active)	169% (active)	–
CC(=O)/C=C1/C(=O)Nc2ccccc21	–	–	–	inactive	167% (active)	63.5% (active)	188% (active)	–
O=C(NN=C1CCCC1)c1n[nH]c2c1CCC2	–	–	–	inactive	196% (active)	35% (active)	178% (active)	–
O=C(NC(=S)N1CCN(c2ccc(F)cc2)CC1)c1cccs1	–	–	–	inactive	274% (active)	84.5% (active)	338% (active)	–

Compound	outcome [1]	outcome [2]	outcome [3]	outcome [4]	activation [1]	potentiation [2]	potentiation [3]	current potentiation [4]
Cc1ccc(C(=O)CC(=O)c2cccc(F)c2)c(O)c1	–	–	–	inactive	156% (active)	35% (active)	150% (active)	–
COC(=O)C1=C(C)Nc2nnnn2C1c1ccc(Cl)cc1Cl (stereo unspecified)	inactive	inactive	inactive	inactive	–	–	–	–
COc1ccc(N2CCN(CC(=O)Nc3nc(C)cs3)CC2)cc1	inactive	inactive	inactive	inactive	–	–	–	–
Cc1ccccc1NS(=O)(=O)c1ccc2[nH]cc(C(=O)N(C)Cc3ccco3)c(=O)c2c1	inactive	–	inactive	inactive	–	44% (active)	–	–
COc1ccc(NC(=O)[C@@H]2CC=C[C@@H]3CCN(C4CCCCC4)C(=O)[C@@H]32)cc1	inactive	inactive	inactive	inactive	–	–	–	–
COc1ccc(NC(=S)NC(=O)c2ccccc2Cl)cc1	inactive	inactive	inactive	inactive	–	–	–	–
O=C(N/N=C/c1c[nH]c2ccccc12)C1COc2ccccc2O1 (stereo unspecified)	inactive	inactive	inactive	inactive	–	–	–	–
CCn1nc(C)c(CNC(=O)C2CCC(=O)N(Cc3cccc(F)c3)C2)c1C (stereo unspecified)	inactive	inactive	inactive	inactive	–	–	–	–
O=C(c1ccco1)N1CCN=C1SCc1ccc(F)cc1	inactive	inactive	inactive	inactive	–	–	–	–
CCOC(=O)CSc1nc(C2CC2)cc(-c2ccc(F)cc2)c1C#N	–	–	–	inactive	166% (active)	52% (active)	160% (active)	–
O=S(=O)(CC(CN1CCCC1)N1CCCC1)c1ccc2ccccc2c1 (stereo unspecified)	inactive	inactive	inactive	inactive	–	–	–	–
Cc1ccc(NC(=O)CN(C)C(=O)CCOc2ccccc2C)cc1	inactive	inactive	inactive	inactive	–	–	–	–
Cc1ccc(O)c(C(=O)CC(=O)c2cccc(F)c2)c1	inactive	–	–	inactive	–	24% (active)	159% (active)	–
CCC(O)C1CCN(Cc2cn(Cc3ccccc3)nc2-c2cc3ccccc3o2)CC1 (stereo unspecified)	–	–	–	inactive	170% (active)	75% (active)	230% (active)	–
COc1ccc(OCC(=O)Nc2cccc(C(C)=O)c2)cc1	inactive	inactive	inactive	inactive	–	–	–	–
CC(C)c1nc(Cl)c(C#N)c2c1CCC2	inactive	inactive	inactive	inactive	–	–	–	–
O=C(COc1ccc2ccccc2c1)NNC(=O)[C@@H]1CCCC[C@@H]1C(=O)O	inactive	inactive	inactive	inactive	–	–	–	–
CS(=O)(=O)N1CCN(Cc2ccc(C(F)(F)F)cc2)CC1	inactive	inactive	inactive	inactive	–	–	–	–
COc1ccc(OCC(=O)N2CCCC2=O)c([N+](=O)[O-])c1	inactive	inactive	inactive	inactive	–	–	–	–
